ChEMBL document CHEMBL4680131, “Fangchinoline derivatives induce cell cycle arrest and apoptosis in human leukemia cell lines via suppression of the PI3K/AKT and MAPK signaling pathway” (Eur J Med Chem, 2020)

Tests used:
HEL = assay: Cytotoxicity against human HEL cells assessed as reduction in cell viability incubated for 48 hrs by MTT assay; assay type: functional, cell-based
In short: (§1)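 MTT viability after 48 h exposure. Cells (1×10^4/well) were allowed 24 h at 37 °C before dosing. Leukemia lines were grown in RPMI and breast lines in high-glucose DMEM, each with 5% FBS under 5% CO2. MTT was added for 4 h, formazan dissolved in DMSO, and absorbance read at 490 nm. Triplicate wells; values averaged over at least 3 independent experiments.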

MDA-MB-231 = assay: Cytotoxicity against human MDA-MB-231 cells assessed as reduction in cell viability incubated for 48 hrs by MTT assay; assay type: functional, cell-based; conditions: MDA-MB-231, 48 h; in short: as §1
K562 = assay: Cytotoxicity against human K562 cells assessed as reduction in cell viability incubated for 48 hrs by MTT assay; assay type: functional, cell-based; conditions: K562, 48 h; in short: as §1
MCF7 = assay: Cytotoxicity against human MCF-7 cells assessed as reduction in cell viability incubated for 48 hrs by MTT assay; assay type: functional, cell-based; conditions: MCF7, 48 h; in short: as §1
[1] = Inhibition of AKT (unknown origin) by ELISA assay; set-up: species or system Homo sapiens
In short: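 Akt kinase activity kit run per the manufacturer's protocol. Akt source was lysate of compound-treated human leukemia HEL cells, purified on a Mono Q anion-exchange column before the kinase measurement. HEL cells were grown in RPMI with 5% FBS at 37 °C and 5% CO2. The value is reported as an IC50.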

| SMILES | IC50 (HEL) [µM] | IC50 (MDA-MB-231) [µM] | IC50 (K562) [µM] | IC50 (MCF7) [µM] | IC50 [1] [µM] |
| --- | --- | --- | --- | --- | --- |
| CC[C@]1(O)C[C@@H]2CN(CCc3c([nH]c4ccccc34)[C@@](C(=O)OC)(c3cc4c(cc3OC)N(C)[C@H]3[C@@](O)(C(=O)OC)[C@H](OC(C)=O)[C@]5(CC)C=CCN6CC[C@]43[C@@H]65)C2)C1 [VINBLASTINE] | 16 | 17.7 | 9.49 | 37.5 |  |
| COc1ccc2cc1Oc1ccc(cc1)C[C@H]1c3cc(c(OC)cc3CCN1C)Oc1c(OC)c(OC)cc3c1[C@H](C2)N(C)CC3 [FANCHININ] | 19.7 | 18.4 | 6.43 | 19.6 |  |
| COc1ccc2cc1Oc1ccc(cc1)C[C@H]1c3cc(c(OC)cc3CCN1C)Oc1c(OC(=O)N3CCCOC3)c(OC)cc3c1[C@H](C2)N(C)CC3 | 40.2 | 15.1 | 15.9 | 25.2 |  |
| COc1ccc2cc1Oc1ccc(cc1)C[C@H]1c3cc(c(OC)cc3CCN1C)Oc1c(OC(=O)C(C)(C)C)c(OC)cc3c1[C@H](C2)N(C)CC3 | 3.73 | 8.56 | 4.03 | 7.69 |  |
| COc1ccc2cc1Oc1ccc(cc1)C[C@H]1c3cc(c(OC)cc3CCN1C)Oc1c(OC(=O)C3CC3)c(OC)cc3c1[C@H](C2)N(C)CC3 | 21.3 | 13.5 | 17.5 | > 100 |  |
| COc1ccc2cc1Oc1ccc(cc1)C[C@H]1c3cc(c(OC)cc3CCN1C)Oc1c(OC(=O)c3cccc(Cl)c3)c(OC)cc3c1[C@H](C2)N(C)CC3 | 4.26 | 8.03 | 3.79 | 4.42 |  |
| COc1ccc2cc1Oc1ccc(cc1)C[C@H]1c3cc(c(OC)cc3CCN1C)Oc1c(OC(=O)c3ccc(Cl)c(Cl)c3)c(OC)cc3c1[C@H](C2)N(C)CC3 | 4.56 | 18.3 | 8.52 | 10.8 |  |
| C=CC(=O)Oc1c(OC)cc2c3c1Oc1cc4c(cc1OC)CCN(C)[C@H]4Cc1ccc(cc1)Oc1cc(ccc1OC)C[C@@H]3N(C)CC2 | 4.27 | 5.03 | 6.77 | 7.28 |  |
| COc1ccc2cc1Oc1ccc(cc1)C[C@H]1c3cc(c(OC)cc3CCN1C)Oc1c(OC(=O)c3cccc4ccccc34)c(OC)cc3c1[C@H](C2)N(C)CC3 | 3.46 | 16.5 | 4.59 | 8.19 |  |
| COc1ccc2cc1Oc1ccc(cc1)C[C@H]1c3cc(c(OC)cc3CCN1C)Oc1c(OC(=O)CCCl)c(OC)cc3c1[C@H](C2)N(C)CC3 | 4.84 | 9.47 | 6.47 | 18.8 |  |
| COc1ccc2cc1Oc1ccc(cc1)C[C@H]1c3cc(c(OC)cc3CCN1C)Oc1c(OC(=O)C(Cl)(Cl)Cl)c(OC)cc3c1[C@H](C2)N(C)CC3 | 3.54 | 4.05 | 3.3 | 7.14 |  |
| CCN(C)C(=O)Oc1c(OC)cc2c3c1Oc1cc4c(cc1OC)CCN(C)[C@H]4Cc1ccc(cc1)Oc1cc(ccc1OC)C[C@@H]3N(C)CC2 | 3.46 | 9.89 | 5.89 | 20.6 |  |
| COc1ccc2cc1Oc1ccc(cc1)C[C@H]1c3cc(c(OC)cc3CCN1C)Oc1c(OC(=O)N3c4ccccc4Sc4ccccc43)c(OC)cc3c1[C@H](C2)N(C)CC3 | 17.6 | 10.1 | 12.4 | 20.7 |  |
| COc1ccc2cc1Oc1ccc(cc1)C[C@H]1c3cc(c(OC)cc3CCN1C)Oc1c(OC(=O)c3ccc(Cl)cc3)c(OC)cc3c1[C@H](C2)N(C)CC3 | 2.81 | 7.55 | 2.8 | 8.63 |  |
| COc1ccc2cc1Oc1ccc(cc1)C[C@H]1c3cc(c(OC)cc3CCN1C)Oc1c(OC(=O)C=C(C)C)c(OC)cc3c1[C@H](C2)N(C)CC3 | 5.16 | 10.3 | 5.39 | > 100 |  |
| COc1ccc2cc1Oc1ccc(cc1)C[C@H]1c3cc(c(OC)cc3CCN1C)Oc1c(OC(=O)CCCCl)c(OC)cc3c1[C@H](C2)N(C)CC3 | 7.86 | 8.68 | 6.55 | 12.4 |  |
| COc1ccc2cc1Oc1ccc(cc1)C[C@H]1c3cc(c(OC)cc3CCN1C)Oc1c(OC(=O)CBr)c(OC)cc3c1[C@H](C2)N(C)CC3 | 25.9 | 17.8 | 14.3 | 22.1 |  |
| COc1ccc2cc1Oc1ccc(cc1)C[C@H]1c3cc(c(OC)cc3CCN1C)Oc1c(O)c(OC)cc3c1[C@H](C2)N(C)CC3 [FANGCHINOLINE] | 22.7 | 58.6 | 5.94 | 17.4 | > 20 |
| COc1ccc2cc1Oc1ccc(cc1)C[C@H]1c3cc(c(OC)cc3CCN1C)Oc1c(OC(=O)/C=C/c3ccccc3)c(OC)cc3c1[C@H](C2)N(C)CC3 | 10.2 | 7.9 | 9.43 | 16.1 |  |
| C=CCCCCCCCCC(=O)Oc1c(OC)cc2c3c1Oc1cc4c(cc1OC)CCN(C)[C@H]4Cc1ccc(cc1)Oc1cc(ccc1OC)C[C@@H]3N(C)CC2 | 15.7 | 13 | 10.4 | 8.57 |  |
| COc1ccc2cc1Oc1ccc(cc1)C[C@H]1c3cc(c(OC)cc3CCN1C)Oc1c(OC(=O)c3ccc(Br)cc3)c(OC)cc3c1[C@H](C2)N(C)CC3 | 2.31 | 5.58 | 3.06 | 6.84 |  |
| COc1ccc2cc1Oc1ccc(cc1)C[C@H]1c3cc(c(OC)cc3CCN1C)Oc1c(OC(=O)c3ccccc3Cl)c(OC)cc3c1[C@H](C2)N(C)CC3 | 3.22 | 5.41 | 3.58 | 6.26 |  |
| CCCCCC(=O)Oc1c(OC)cc2c3c1Oc1cc4c(cc1OC)CCN(C)[C@H]4Cc1ccc(cc1)Oc1cc(ccc1OC)C[C@@H]3N(C)CC2 | 21 | 11.3 | 13.3 | 12 |  |
| CCN(CC)C(=O)Oc1c(OC)cc2c3c1Oc1cc4c(cc1OC)CCN(C)[C@H]4Cc1ccc(cc1)Oc1cc(ccc1OC)C[C@@H]3N(C)CC2 | 2.98 | 9.04 | 3.74 | 23.7 |  |
| COc1ccc2cc1Oc1ccc(cc1)C[C@H]1c3cc(c(OC)cc3CCN1C)Oc1c(OC(=O)CCl)c(OC)cc3c1[C@H](C2)N(C)CC3 | 10.8 | 10 | 12.3 | 30.1 |  |
| COc1ccc2cc1Oc1ccc(cc1)C[C@H]1c3cc(c(OC)cc3CCN1C)Oc1c(OC(=O)c3ccc(Cl)cc3Cl)c(OC)cc3c1[C@H](C2)N(C)CC3 | 10.2 | 28 | 6.11 | > 100 |  |
| COc1ccc2cc1Oc1ccc(cc1)C[C@H]1c3cc(c(OC)cc3CCN1C)Oc1c(OC(=O)c3c(Cl)cc(Cl)cc3Cl)c(OC)cc3c1[C@H](C2)N(C)CC3 | 7.65 | 23 | 7.6 | 18.2 |  |
